Laboratory results: ChEMBL document CHEMBL1122187, “Synthesis and antiviral activity of certain carbamoylpyrrolopyrimidine and pyrazolopyrimidine nucleosides” (1982)

What was measured:
Vero [1] = test: Percentage plaque reduction was determined against venezuelan equine encephalitis (VEE) virus in african green monkey kidney (vero,V) at a conc of <25 ug/mL. Toxic level(320 ug/mL); format: functional, Chlorocebus sabaeus
Vero [2] = test: Percentage plaque reduction was determined against Sandfly fever (SF) virus in african green monkey kidney (vero,V) at a conc of 250-500 ug/mL. Toxic level(320 ug/mL); format: functional, Chlorocebus sabaeus
Vero [3] = test: Percentage plaque reduction was determined against Sandfly fever (SF) virus in african green monkey kidney (vero,V) at a conc of 25-100 ug/mL. Toxic level(320 ug/mL); format: functional, Chlorocebus sabaeus
Vero [4] = test: Percentage plaque reduction was determined against venezuelan equine encephalitis (VEE) virus in african green monkey kidney (vero,V) at a conc of 250-500 ug/mL. Toxic level(320 ug/mL); format: functional, Chlorocebus sabaeus
Vero [5] = test: Percentage plaque reduction was determined against rift valley fever(RVF) virus in african green monkey kidney (vero,V) at a conc of 250-500 ug/mL. Toxic level(320 ug/mL); 10-30; format: functional, Chlorocebus sabaeus
Vero [6] = test: Percentage plaque reduction was determined against venezuelan equine encephalitis (VEE) virus in african green monkey kidney (vero,V) at a conc of 100-250 ug/mL. Toxic level(320 ug/mL); format: functional, Chlorocebus sabaeus
Vero [7] = test: In vitro antiviral activity against parainfluenza type 3(para 3) virus was determined in african green monkey kidney (vero,V) expressed as virus rating. Toxic level(320 ug/mL); format: functional, Chlorocebus sabaeus
How it was run: (§1)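 Cell monolayers (18 h) infected with 320 TCID50 of virus. Compound was added within 15–30 min at half-log dilutions from 1000 to 1 μg/mL. After 72 h at 37 °C in 5% CO2, CPE was scored 0–4 by microscopy. VR = sum of (virus control − treated) scores, halved at partially toxic levels, divided by 10 × test cups per drug level.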

Vero [8] = test: Percentage plaque reduction was determined against Sandfly fever (SF) virus in african green monkey kidney (vero,V) at a conc of 100-250 ug/mL. Toxic level(320 ug/mL); format: functional, Chlorocebus sabaeus
Vero [9] = test: Percentage plaque reduction was determined against venezuelan equine encephalitis (VEE) virus in african green monkey kidney (vero,V) at a conc of 25-100 ug/mL. Toxic level(320 ug/mL); format: functional, Chlorocebus sabaeus
Vero [10] = test: In vitro antiviral activity against herpes simplex type 1 (HSV-1) virus was determined in african green monkey kidney (vero,V) expressed as virus rating. Toxic level(320 ug/mL); format: functional, Chlorocebus sabaeus; how it was run: as §1
Vero [11] = test: Percentage plaque reduction was determined against Sandfly fever (SF) virus in african green monkey kidney (vero,V) at a conc of <25 ug/mL. Toxic level(320 ug/mL); format: functional, Chlorocebus sabaeus
How it was run: (§2)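 Infected Vero 24-well monolayers: virus adsorbed 1 h at 37 °C, then overlaid with agar holding dilutions of compound and incubated again at 37 °C with CO₂. Plaques were stained with crystal violet and counted. Inhibition was scored as % plaque reduction bands (10-30%, 31-60%, 61-90%), each tied to a drug concentration range.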

Vero [12] = test: Percentage plaque reduction was determined against yellow fever (YF) virus in african green monkey kidney (vero,V).Toxic level(320 ug/mL); 10-30; format: functional, Chlorocebus sabaeus
Vero [13] = test: In vitro antiviral activity against vaccinia(VV) virus was determined in african green monkey kidney (vero,V) expressed as virus rating. Toxic level(320 ug/mL); format: functional, Chlorocebus sabaeus; how it was run: as §1
Vero [14] = test: In vitro antiviral activity against herpes simplex type 1 (HSV-1) virus was determined in african green monkey kidney (vero,V) expressed as virus rating. Toxic level(>1000 ug/mL); format: functional, Chlorocebus sabaeus; how it was run: as §1
Vero [15] = test: In vitro antiviral activity against vaccinia(VV) virus was determined in african green monkey kidney (vero,V) expressed as virus rating. Toxic level(>1000 ug/mL); format: functional, Chlorocebus sabaeus; how it was run: as §1
Vero [16] = test: In vitro antiviral activity against parainfluenza type 3(para 3) virus was determined in african green monkey kidney (vero,V) expressed as virus rating. Toxic level(>1000 ug/mL); format: functional, Chlorocebus sabaeus; how it was run: as §1
Vero [17] = test: Percentage plaque reduction was determined against pichinde(PICH) virus in african green monkey kidney (vero,V).Toxic level(1000 ug/mL); 10-30; format: functional, Chlorocebus sabaeus; how it was run: as §2
Vero [18] = test: In vitro antiviral activity against parainfluenza type 3(para 3) virus was determined in african green monkey kidney (vero,V) expressed as virus rating. Toxic level(1000 ug/mL); format: functional, Chlorocebus sabaeus; how it was run: as §1
Vero [19] = test: In vitro antiviral activity against vaccinia(VV) virus was determined in african green monkey kidney (vero,V) expressed as virus rating. Toxic level(1000 ug/mL); format: functional, Chlorocebus sabaeus; how it was run: as §1
Vero [20] = test: Percentage plaque reduction was determined against venezuelan equine encephalitis (VEE) virus in african green monkey kidney (vero,V) at a conc of 100-250 ug/mL. Toxic level(1000 ug/mL); format: functional, Chlorocebus sabaeus
Vero [21] = test: Percentage plaque reduction was determined against Sandfly fever (SF) virus in african green monkey kidney (vero,V) at a conc of 25-100 ug/mL. Toxic level(1000 ug/mL); 61-90; format: functional, Chlorocebus sabaeus
Vero [22] = test: In vitro antiviral activity against herpes simplex type 1 (HSV-1) virus was determined in african green monkey kidney (vero,V) expressed as virus rating. Toxic level(1000 ug/mL); format: functional, Chlorocebus sabaeus; how it was run: as §1
Vero [23] = test: Percentage plaque reduction was determined against yellow fever(YF) virus in african green monkey kidney (vero,V).Toxic level(1000 ug/mL); 61-90; format: functional, Chlorocebus sabaeus
Vero [24] = test: Percentage plaque reduction was determined against venezuelan equine encephalitis (VEE) virus in african green monkey kidney (vero,V) at a conc of 25-100 ug/mL. Toxic level(1000 ug/mL); format: functional, Chlorocebus sabaeus
Vero [25] = test: Percentage plaque reduction was determined against venezuelan equine encephalitis (VEE) virus in african green monkey kidney (vero,V) at a conc of <25 ug/mL. Toxic level(1000 ug/mL); format: functional, Chlorocebus sabaeus
Vero [26] = test: Percentage plaque reduction was determined against venezuelan equine encephalitis (VEE) virus in african green monkey kidney (vero,V) at a conc of 250-500 ug/mL. Toxic level(1000 ug/mL); format: functional, Chlorocebus sabaeus
Vero [27] = test: Percentage plaque reduction was determined against rift valley fever(RVF) virus in african green monkey kidney (vero,V) at a conc of 250-500 ug/mL. Toxic level(1000 ug/mL); 10-30; format: functional, Chlorocebus sabaeus
HEp-2 [28] = test: In vitro antiviral activity against herpes simplex type 1 (HSV-1) virus was determined in human laryngeal epithelioma (HEp-2,H)expressed as virus rating. Toxic level(100 ug/mL); format: functional; how it was run: as §1
HEp-2 [29] = test: In vitro antiviral activity against parainfluenza type 3(para 3) virus was determined in human laryngeal epithelioma (HEp-2,H)expressed as virus rating. Toxic level(100 ug/mL); format: functional; how it was run: as §1
HEp-2 [30] = test: In vitro antiviral activity against vaccinia(VV) virus was determined in human laryngeal epithelioma (HEp-2,H)expressed as virus rating. Toxic level(100 ug/mL); format: functional; how it was run: as §1

In the case of `CSc1ncnc2c1cnn2[C@@H]1O[C@H](COC(C)=O)[C@@H](OC(C)=O)[C@H]1OC(C)=O`, the Plaque reduction (Vero [1]) is reported as 0%, the Plaque reduction (Vero [2]) is reported as 0% and the Plaque reduction (Vero [3]) is reported as 0%. For the same compound, the Plaque reduction (Vero [4]) was 0%, the Plaque reduction (Vero [5]) was 10% and the Plaque reduction (Vero [6]) was 0%. For the same compound, the Virus rating (Vero [7]) was 0, the Plaque reduction (Vero [8]) was 0% and the Plaque reduction (Vero [9]) was 0%. It also gave a Virus rating (Vero [10]) of 0, a Plaque reduction (Vero [11]) of 0% and a Plaque reduction (Vero [12]) of 10%. It also gave a Virus rating (Vero [13]) of 0.5.

`CSc1ncnc2c1ncn2[C@@H]1O[C@H](CO)[C@@H](O)[C@H]1O` showed a Virus rating (Vero [7]) of 2.2, a Virus rating (Vero [10]) of 1.7 and a Virus rating (Vero [13]) of 2.

With `OC[C@H]1O[C@@H](n2ccc3c(S)ncnc32)[C@H](O)[C@@H]1O` the Virus rating (Vero [14]) was 0.2, the Virus rating (Vero [15]) was 0.5 and the Virus rating (Vero [16]) was 1.1.

Compound `OC[C@H]1O[C@@H](C2=NNC3C(=S)N=CN=C23)[C@H](O)[C@@H]1O` (some centres undefined) has a Plaque reduction (Vero [17]) of 10%, a Virus rating (Vero [18]) of 1.1 and a Virus rating (Vero [19]) of 1. It also gave a Plaque reduction (Vero [20]) of 0%, a Plaque reduction (Vero [21]) of 61% and a Virus rating (Vero [22]) of 0. The Plaque reduction (Vero [23]) was 61%, the Plaque reduction (Vero [24]) was 0% and the Plaque reduction (Vero [25]) was 0%. The Plaque reduction (Vero [26]) was 0% and the Plaque reduction (Vero [27]) was 10%.

For `OC[C@H]1OC(n2ncc3c(S)ncnc32)[C@H](O)[C@@H]1O` (some centres undefined), the Virus rating (Vero [14]) was 0, the Virus rating (Vero [15]) was 0.9 and the Virus rating (Vero [16]) was 0.7.

Work on `NC(=O)c1ncnc2c1ccn2C1O[C@H](CO)[C@@H](O)[C@H]1O` (some centres undefined) yielded a Virus rating (HEp-2 [28]) of 0, a Virus rating (Vero [18]) of 0.4 and a Virus rating (Vero [19]) of 1.3. It also gave a Virus rating (Vero [22]) of 0.4, a Virus rating (HEp-2 [29]) of 0.2 and a Virus rating (HEp-2 [30]) of 1.2.
